# Only some compounds are listed: those with a hit (about 2.6% of all), similar ones and a draw of the others.
# miR-122 sensor: inhibitors of miR-122 in Huh7 cells. 0.3% of 340,000 active. Huh7 miR-122 Renilla luciferase sensor, 48 h; neutral wells = 0, positive control = 100. activation (reporter increase), % at 12.5 µM;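 active means mean replicate activation score at least 90 and every replicate individually at or above 90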;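 further: higher luciferase means less miR-122 activity so hits act as miR-122 inhibitors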
# Vif inh: blocks HIV Vif function; HEK293T cells, Vif self-association by quenched fluorescence, imaging, 24 h; inhibition, % at 7.49 µM; 0.35% of 340,000 active; in the data active means inhibition above about 50%, passing the limit was not always enough
# HIV Env fusion: blocks HIV Env-driven cell-cell fusion; HeLa-JRFL Env/CEM21 cell fusion, luciferase; inhibition, % at 12.3 µM; 1.1% of 360,000 active;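 active means mean replicate inhibition score of at least 50 and every replicate individually at or above 50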;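 further: 0% = plate neutral controls and 100% = maraviroc near 300 nM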
# S100A4 MyoIIA: S100A4-myosin IIA interaction inhibition. 0.14% of 360,000 active. S100A4/TAMRA-MyoIIA peptide fluorescence polarization. P26447. inhibition, % at 10.7 µM. AID 652163;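 active means mean inhibition of at least 70% across replicates, with every replicate also reaching that level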
# Target sequence (P26447 whole entry, looked up): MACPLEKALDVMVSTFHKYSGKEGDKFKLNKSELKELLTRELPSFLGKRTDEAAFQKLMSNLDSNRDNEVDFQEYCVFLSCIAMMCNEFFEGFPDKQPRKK
#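 incubation = readout 5 min after mixing, signal stable up to 60 min | system = S100A4 monomer protein | buffer or medium = HEPES pH 7.2 with CaCl2, KCl, NaCl, DTT, Triton | benchmarks = neutral control DMSO, positive control TFP | also added = fluorescent myosin IIA peptide, 5 nM | compound dosing = one concentration per compound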
# FN deposition inh: fibronectin deposition inhibition | AH1F fibroblasts, Alexa488-fibronectin deposition fluorescence, overnight | inhibition, % at 12.6 µM | 0.086% of 350,000 active | AID 743247;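 active means mean inhibition across replicates of 30% or more, regardless of how many single replicates reach that level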;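 further: positive control wells lacked labelled fibronectin entirely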
#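 Material: AH1F fibroblasts assembling fluorescent fibronectin matrix; amount: 10000 AH1F cells/well; medium: DMEM, 2% serum; reagent: Alexa488-fibronectin, 24 nM final in well; dosing: single compound dose, delivered by pin transfer; incubation: 1 h adhesion, overnight exposure; detection: fluorescence after three HBSS washes, excitation 485 nm, emission 525 nm; measure: fibronectin deposition inhibition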
# rRNA inh HTS: inhibits bacterial ribosomal RNA function over humanized ribosomes; E. coli WT GFP vs humanized-ribosome RFP mutants, fluorescence, 24 h; hits give low values; DMSO median 0, no signal -100; GFP signal change (wild-type ribosome), % (concentration not given with the values); 1.6% of 350,000 active; AID 720706;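 active means significant combined selectivity score with lowered wild-type GFP, culture density cut under 30%, mutant RFP and density less affected; inactive means any of these conditions unmet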
# Starred values were filed as active, the others as inactive; i = inactive; · = not tested or not shown; [ ] = another dose, or the depositor's remark.
SMILES,miR-122 sensor,Vif inh,HIV Env fusion,S100A4 MyoIIA,FN deposition inh,rRNA inh HTS
COc1ccc(NC(=O)N(C)C[C@@H]2Oc3ccc(NS(=O)(=O)c4ccc(C)cc4)cc3CC(=O)N([C@H](C)CO)C[C@H]2C)cc1,3[16.7 µM],·,7[16.7 µM],·,·,6
CCNC(=O)C[C@H]1CC[C@H]2[C@H](COc3ccc(NC(=O)Nc4ccc(Cl)cc4)cc3C(=O)N2C)O1,5[16.7 µM],·,14[16.7 µM],-5,1,1
C[C@@H]1CN([C@@H](C)CO)C(=O)c2cc(NC(=O)Nc3ccc4c(c3)OCO4)ccc2O[C@@H](C)CCCCO[C@@H]1CN(C)Cc1ccc(C(F)(F)F)cc1,-7[16.7 µM],·,23[16.7 µM],-1,·,2
O=C(C[C@H]1CC[C@H](NC(=O)CN2CCOCC2)[C@H](CO)O1)NCCc1ccncc1,-3[16.7 µM],·,i,-1,-10,1
CCC(=O)Nc1ccc2c(c1)C(=O)N(C)[C@@H]1CC[C@H](CC(=O)O)O[C@@H]1CO2,2[16.7 µM],·,·,-3,-10,2
O=C(NCC1CC1)[C@H]1[C@H](CO)[C@H]2Cn3c(ccc(-c4ccc(F)cc4)c3=O)[C@@H]1N2,1[16.7 µM],·,·,1,·,-1
CO[C@@H]1CN(C)C(=O)c2ccc(NS(=O)(=O)CC(F)(F)F)cc2OC[C@@H](C)N(C)C[C@H]1C,·,·,·,-6,-19,-1
C[C@H]1CN(C)C(=O)Cc2cc(NS(C)(=O)=O)ccc2O[C@H]1CN(C)C,·,·,·,·,-4,0
CC(C)c1ccc(-n2nnnc2SCC(=O)NC2CC2)cc1,0,44,64*,-3,4,1
CN1CCN(C(=O)CN2C(=O)NC(C)(c3ccc4ccccc4c3)C2=O)CC1 (stereo not given),-10,-3,·,-1,2,10
O=C(O)c1ccc(N/N=C/C=C/c2ccccc2[N+](=O)[O-])cc1,45,54*,-55,2,2,-8
O=C(Nc1cccc(S(=O)(=O)N2CCCCC2)c1)c1ccc([N+](=O)[O-])o1,3,-5,-121,-1,4,-28*
COc1cc(C(=O)N2CCN(c3ncnc4sc(C)c(C)c34)CC2)cc(OC)c1OC,1,-18,82*,·,10,·
Cc1cccc(NC(=O)Nc2ccccc2)n1,-5,2,12,-1,-1,-2
Cc1ccc(S(=O)(=O)N2[C@@H](c3ccc(Cl)cc3)C(C(=O)O)=CC[C@H]2c2cccc(C)c2)cc1,·,-3,26,-1,-5,-22*
C=CC[n+]1c(-c2ccc(OC)c(OC)c2)csc1NNC(=O)Nc1ccccc1,-2,-6,74*,·,1,·
CCN(CC)S(=O)(=O)c1cccc(C(=O)N/N=C(\C)c2cccs2)c1,0,-14,-10,-3,0,5
CC(C)C[C@@]12C(=O)N(c3cccc(Br)c3)C(=O)N1[C@H](c1ccc(F)cc1)[C@@H]1C(=O)N(C3CCCCC3)C(=O)[C@@H]12,·,-3,104*,-4,-3,0
Cc1cc(Cn2nnc3ccccc32)c(O)c(C(C)(C)C)c1,134*,-2,40,-3,3,4
O=C(C[C@@H]1CC[C@H]2[C@@H](COC[C@@H](O)CN2S(=O)(=O)c2ccc(F)cc2)O1)NCc1ccc(Cl)c(Cl)c1,-4[16.7 µM],·,·,-6,-2,-41
COc1ccc([C@@H]2[C@@H]3C(=O)N(C(C)(C)C)C(=O)[C@@H]3[C@]3(C)C(=O)N(c4cccc(Cl)c4)C(=O)N23)cc1,-2,-3,61*,·,5,·
O=C(CCc1nc(-c2ccccc2F)no1)Nc1cccnc1,·,-7,59*,0,·,4
CC(CN)(NS(=O)(=O)c1ccccc1)c1ccccc1 (stereo not given),·,66*,21,-5,3,11
COc1ccc(NC(=O)Nc2ccc3c(c2)C(=O)N([C@@H](C)CO)C[C@H](C)[C@@H](CN(C)S(=O)(=O)c2c(C)noc2C)OCCCC[C@H](C)O3)cc1,-5[16.7 µM],·,68*[16.7 µM],·,·,-2
CCc1cccc(NC(=O)Cc2cn(C)c3ccccc23)c1,13,-13,-64,·,-1,·
SMILES,miR-122 sensor,Vif inh,HIV Env fusion,S100A4 MyoIIA,FN deposition inh,rRNA inh HTS
O=C(C[C@@H]1C[C@@H]2c3cc(NC(=O)Nc4ccccc4)ccc3O[C@@H]2[C@H](CO)O1)NCC1CC1,-2[16.7 µM],·,·,10,7,-2
COc1ccc(S(=O)(=O)Nc2ccc3c(c2)CC(=O)N([C@@H](C)CO)C[C@@H](C)[C@H](CN(C)S(=O)(=O)c2ccc(Cl)cc2)O3)cc1,-10[16.7 µM],·,-16[16.7 µM],-40,·,-1
Cc1nn2c(COc3ccc(NC(=O)c4ccccc4Cl)cc3)nnc2c2ccccc12,19,99*,-17,·,3,·
COc1ccc2nc(NC(=O)Nc3ccccc3OC)sc2c1,1,2,-493,2,20,0
Cc1ccc(/C=C2/SC(=O)N(CC(=O)N3CCOCC3)C2=O)s1,-5,-13,1,106*,11,6
CCOC(=O)[C@@H]1[C@H]2COc3cc(OC)ccc3[C@@H]2N2C(=O)N(c3cccc(Cl)c3)C(=O)[C@]12C,5,-4,·,·,·,·
CCC(=O)N(C)CCc1cc2c(c(OC)c1/C=N/NS(=O)(=O)c1ccc(C)cc1)OCO2,-2,-1,-11,1,8,-25*
COc1cccc2c(=O)ccoc12,9,7,·,·,·,·
O=C(N/N=C/c1ccncc1)C1CC1(c1ccccc1)c1ccccc1 (stereo not given),·,-14,35,5,2,-22*
Cc1cc(/C=C(\C#N)C(=O)Nc2ccc(F)cc2)c(C)n1-c1ccc(N2CCOCC2)c([N+](=O)[O-])c1,-6,-6,85*,·,-3,·
CCOc1ccc2c(c1)-c1c(ssc1=S)C(C)(C)N2C(=O)CSC1=NCCS1,-3,-8,-35,·,8,·
Cc1nc2c(OCc3ccc(C(F)(F)F)cc3)cccn2c1N(C)C(=O)CCC1CCCC1,-2,-9,61*,-1,-10,-4
Cc1ccc(-c2ccc3c(c2)O[C@@H](CN(C)Cc2cccc(C(=O)O)c2)[C@@H](C)CN([C@H](C)CO)S3(=O)=O)cc1,4[16.7 µM],·,-4[16.7 µM],2,·,-5
COc1cc(/C=C2/SC(=S)N(CC(=O)O)C2=O)ccc1OC(=O)c1cccs1,-13,9,-9,-5,-2,-19*
Cc1ccc(-c2nnc(N3CCN(C(=O)COc4cccc(C)c4)CC3)c3ccccc23)cc1,·,-7,7,0,1,-33*
CNC(=O)C[C@@H]1CC[C@@H]2[C@H](COc3ccc(NC(=O)c4cccc(OC)c4)cc3C(=O)N2C)O1,-8[16.7 µM],·,-9[16.7 µM],1,0,3

# Screening results as filed in PubChem BioAssay.
